Screening results: PubChem BioAssay, several laboratories
In the library only some 1.1% were active in any assay of this set; here they are far more common.
thrombin 1536: thrombin (human) inhibition; P00734; alpha-thrombin, Boc-VPR-AMC fluorogenic substrate cleavage; inhibition, % at 5 µM; 220,000 compounds, 0.26% hits; AID 1046;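 active = inhibition at or above 40%; inactive = inhibition below 40%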;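 also: 0% = enzyme with no compound and 100% = wells without enzyme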
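System – human alpha-thrombin protein · Reagent – Boc-VPR-AMC substrate, 15 µM final · Compound – 5 µM single dose in 0.2% DMSO · Schedule – reaction at room temperature · Technique – AMC fluorescence at 355 nm excitation and 460 nm emission · Read-out basis – % inhibition relative to enzyme controls and enzyme-free blanks · Control set – no-compound enzyme wells and no-enzyme blanks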
KLK5 inh: inhibitors of human kallikrein 5 | Q9Y337 | recombinant hK5, fluorogenic AMC substrate cleavage | inhibition, % at 5 µM | 210,000 compounds, 0.59% hits | AID 873;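 active = inhibition of 40% or more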;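 also: 0% = enzyme controls without compound and 100% = no-enzyme blanks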
Furin inh: blocks human furin protease activity | P09958 | purified furin, fluorogenic substrate cleavage | inhibition, % at 20 µM or 30 µM | 220,000 compounds, 0.061% hits | AID 463115; in the data active = inhibition above about 25%
FXIIa inh 1536: blocks human coagulation factor XIIa protease activity | P00748 | purified FXIIa, Boc-QGR-AMC fluorogenic substrate, 2 h | inhibition, % at 5 µM | 220,000 compounds, 0.3% hits; in the data active = inhibition above about 40%;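 also: 0% = enzyme with no compound and 100% = blank without enzyme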
Target sequence (P00748 20-372 limits assumed): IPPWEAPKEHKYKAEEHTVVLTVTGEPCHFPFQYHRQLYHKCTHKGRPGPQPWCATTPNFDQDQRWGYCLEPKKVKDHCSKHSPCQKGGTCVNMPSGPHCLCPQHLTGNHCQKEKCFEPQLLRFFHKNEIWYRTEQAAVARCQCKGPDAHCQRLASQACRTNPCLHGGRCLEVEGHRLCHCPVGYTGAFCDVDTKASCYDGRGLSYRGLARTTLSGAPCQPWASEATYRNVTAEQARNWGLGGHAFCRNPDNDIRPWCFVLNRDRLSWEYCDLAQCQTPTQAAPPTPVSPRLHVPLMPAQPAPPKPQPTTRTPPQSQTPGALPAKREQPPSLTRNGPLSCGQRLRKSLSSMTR
Target sequence (P00748 373-615 limits assumed): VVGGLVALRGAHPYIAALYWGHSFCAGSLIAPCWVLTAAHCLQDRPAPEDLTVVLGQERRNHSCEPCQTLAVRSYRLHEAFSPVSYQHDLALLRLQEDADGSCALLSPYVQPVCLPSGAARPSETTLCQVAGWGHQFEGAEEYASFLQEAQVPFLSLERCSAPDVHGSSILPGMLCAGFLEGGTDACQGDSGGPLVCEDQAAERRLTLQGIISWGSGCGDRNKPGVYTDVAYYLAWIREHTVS
FXIa inh: inhibitors of human coagulation factor XIa. purified FXIa, Boc-Glu-Ala-Arg-AMC fluorogenic substrate. inhibition, % at 5 µM. 220,000 compounds, 0.14% hits;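 active = inhibition of at least 40%; inactive = inhibition below 40%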;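 also: fluorescence of freed AMC excited at 355 nm; 0% = enzyme without compound and 100% = no enzyme blank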
An asterisk follows results filed as active; . = no result given.

SMILES | thrombin 1536 | KLK5 inh | Furin inh | FXIIa inh 1536 | FXIa inh
Nn1c(SCC(=O)Nc2ccc(F)cc2F)nnc1-c1cccnc1 | 34 | 41* | -16 | 34 | 10
CCCCCCCCCCCC(=O)N1CC(=O)NC(=O)C1 | 27 | 54* | -2 | 46* | 27
CCOC(=O)C1=C(C)N=C2SC=C(C)N2C1c1ccc(OC)cc1 (stereo not drawn) | -7 | 2 | -15 | 9 | -1
O=C(N/N=C/C1CC2CCC1C2)c1c[nH]c2ccccc12 (stereo not drawn) | -7 | 0 | -13 | 10 | -2
C=CCN(CC=C)C(=O)C(=O)c1ccn(-c2c(C)csc2C(=O)OC)c1 | 1 | 18 | -24 | 10 | 1
O=[N+]([O-])c1cc(Cl)ccc1-c1nc(-c2ccncc2)no1 | 2 | . | -18 | 9 | 3
N#Cc1nc(-c2ccccc2F)oc1NCc1ccccc1 | 14 | 42* | -41 | 15 | 16
O=[N+]([O-])c1cc(Cl)ccc1-c1nc(-c2ccccc2)no1 | 34 | 75* | 4 | 40 | 12
COc1ccc(/C=C/C(=O)NCC(=O)N/N=C(\C)Cc2ccccc2)cc1 | 3 | 4 | -23 | 10 | 4
CCN(CC)S(=O)(=O)c1ccc2c(c1)nc(CCC(=O)OCC(=O)Nc1cc(Cl)cc(Cl)c1)n2C | 0 | -28 | -3 | 13 | 8
O=S(=O)(Nc1nc2ccccc2s1)c1ccc(Cl)nc1 | 4 | -6 | -8 | 2 | 0
O=C(CCS(=O)(=O)c1ccc(Br)cc1)Nc1ccc(Br)cc1F | 3 | -8 | -19 | 32 | 24
CC1(C)C2CC=C(/C=N/NC(=S)Nc3cccnc3)C1C2 (stereo not drawn) | -3 | 6 | -15 | 5 | -1
Nc1nc(CCl)nc(Nc2ccc3ccccc3c2)n1 | 1 | 61* | 2 | 18 | 32
COc1ccc(NC(=O)c2cc3c(=O)n4ccccc4nc3n2C)cc1OC | 8 | 2 | -31 | 12 | -1
C=CCOC(=O)C(C#N)c1nc2ccccc2nc1N1CCN(Cc2ccccc2)CC1 (stereo not drawn) | 6 | 46* | -8 | -8 | 3
CCOC(=O)N1CCN(C(=O)c2cnn3c(C)c(Cc4ccc(C)cc4)c(C)nc23)CC1 | 10 | 63* | -19 | 21 | 4
CN1CCN(C2=CC3=CC(=C(C#N)C#N)CCC3CC2)CC1 (stereo not drawn) | 5 | 4 | 0 | 11 | 0
C=C1C(C(=O)Nc2ccccc2)C1C(=O)Nc1ccccc1 (stereo not drawn) | -3 | -3 | -29 | 3 | -5
CCC(=O)N1CCN=C1SCc1ccc(Cl)cc1 | 5 | 6 | -19 | 16 | 2
Clc1ccccc1-c1nc(-c2cccnc2)no1 | 16 | 57* | -15 | 15 | 9
CCc1ccc(N2CC(C(=O)Nc3ccccc3F)CC2=O)cc1 (stereo not drawn) | 104* | 87* | -25 | 10 | 4
Cc1ccc2nc(/C(C#N)=C/c3cn[nH]c3-c3ccc(F)cc3)[nH]c2c1 | -4 | 2 | 28* | 13 | 13
Cc1c(N=C/C=C2\N(C)c3ccccc3C2(C)C)c(=O)n(-c2ccccc2)n1C | -2 | 8 | 0 | 1 | -2
Cc1ccc(CSC2=NCCN2C(=O)c2ccco2)cc1 | -5 | 41* | -6 | 1 | -10
SMILES | thrombin 1536 | KLK5 inh | Furin inh | FXIIa inh 1536 | FXIa inh
Nc1ncnc2nc(SCCN3CCCCC3)[nH]c12 | 76* | -18 | -16 | -3 | -10
C#CCOCCOCCOCCNc1nc(N2CCN(C(=O)Cn3cc(CC(C)O)nn3)CC2)nc(N2CCN(C(=O)[C@H](C)n3cc(CCCN=C(N)N)nn3)CC2)n1 (stereo partly drawn) | 40* | -7 | -19 | 9 | 3
CCCCC(=O)Nc1ncc2c(n1)CC(C)(C)CC2=O | 0 | -3 | -26 | -5 | -7
O=C(Nc1cccc(Cn2cccn2)c1)c1cc2c(s1)CCCC2 | -3 | 5 | 26* | 13 | 4
CC(C)Cn1c2c(c(O)c(C(=O)Nc3nccs3)c1=O)CCCC2 | 2 | 13 | -17 | 15 | 6
COc1ccc(/C=N\NS(=O)(=O)c2ccc(Cl)cc2)cc1COc1ccccc1[N+](=O)[O-] | 85* | 47* | -19 | 19 | 8
O=C(/C=C/c1ccco1)Nc1cccc(S(=O)(=O)N2CCOCC2)c1 | -10 | -6 | -1 | 1 | -5
Cc1ccc(NC2CC(=O)N(c3cccc([N+](=O)[O-])c3)C2=O)cc1 (stereo not drawn) | -1 | -1 | -10 | 5 | -4
